Results as given in article PMC6314479 (Nature chemical biology, 2017).

Key:
USP10 [1] = molecular target: USP10 (Homo sapiens, UniProt Q14694); assay: MALDI-TOF DUB assay with diubiquitin as substrate, dose response; type: biochemical; settings: read-out: USP10 IC50
How it was run: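 Human USP10 was freshly diluted in 40mM Tris–HCl pH 7.6, 5mM DTT, 0.005% BSA and pre-incubated with test compound for 30 min at room temperature. Di-ubiquitin topoisomers (K63, K48, K11, M1) at 1.5 μM were added, incubated 30 min at room temperature, then stopped with TFA at 2% (v/v) final. Cleavage was read by MALDI-TOF.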

wt FLT3 = assay: FLT3 protein levels in Ba/F3-wtFLT3 cells; type: cell-based, murine
FLT3-ITD = assay: FLT3 degradation in FLT3-ITD positive AML lines; type: cell-based, human; settings: MOLM13-luc+ and MOLM14, 20 μM
Beclin-1 = Beclin-1 and FLT3 protein levels; type: cell-based
[2] = system: FLT3-ITD positive primary AML patient cells and primagraft cells; assay: Ex vivo treatment of AML patient samples and primagrafts; type: cell-based, human; settings: 21 hours, 20 μM
[3] = system: FLT3-ITD+, D835Y+ AML primagraft; assay: AML primagraft study in NSG mice; type: in vivo
How it was run: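 Primagraft mice got the test compound at 15 mg/kg IP once daily (n=3) or vehicle (n=3). Dosing began once disease was detectable by flow cytometry and ran for 21 days. Body weight was followed to judge tolerability.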

[4] = system: Ba/F3-FLT3-ITD-luc+ cells; assay: Non-invasive in vivo bioluminescence model of leukemia
[5] = system: Ba/F3-FLT3-ITD and Ba/F3-FLT3-D835Y cells; assay: Proliferation of mutant FLT3-positive Ba/F3 cells; type: cell-based, murine
USP10 [6] = assay: Competitive activity-based protein profiling with HA-Ub-VS in cells; type: cell-based; settings: lysates from live treated cells (Ba/F3-FLT3-ITD, MOLM14)
[7] = 50 mg/kg twice daily IP, 4 days, pilot study

Sequence of USP10 (Homo sapiens, UniProt Q14694) (Q14694 whole entry): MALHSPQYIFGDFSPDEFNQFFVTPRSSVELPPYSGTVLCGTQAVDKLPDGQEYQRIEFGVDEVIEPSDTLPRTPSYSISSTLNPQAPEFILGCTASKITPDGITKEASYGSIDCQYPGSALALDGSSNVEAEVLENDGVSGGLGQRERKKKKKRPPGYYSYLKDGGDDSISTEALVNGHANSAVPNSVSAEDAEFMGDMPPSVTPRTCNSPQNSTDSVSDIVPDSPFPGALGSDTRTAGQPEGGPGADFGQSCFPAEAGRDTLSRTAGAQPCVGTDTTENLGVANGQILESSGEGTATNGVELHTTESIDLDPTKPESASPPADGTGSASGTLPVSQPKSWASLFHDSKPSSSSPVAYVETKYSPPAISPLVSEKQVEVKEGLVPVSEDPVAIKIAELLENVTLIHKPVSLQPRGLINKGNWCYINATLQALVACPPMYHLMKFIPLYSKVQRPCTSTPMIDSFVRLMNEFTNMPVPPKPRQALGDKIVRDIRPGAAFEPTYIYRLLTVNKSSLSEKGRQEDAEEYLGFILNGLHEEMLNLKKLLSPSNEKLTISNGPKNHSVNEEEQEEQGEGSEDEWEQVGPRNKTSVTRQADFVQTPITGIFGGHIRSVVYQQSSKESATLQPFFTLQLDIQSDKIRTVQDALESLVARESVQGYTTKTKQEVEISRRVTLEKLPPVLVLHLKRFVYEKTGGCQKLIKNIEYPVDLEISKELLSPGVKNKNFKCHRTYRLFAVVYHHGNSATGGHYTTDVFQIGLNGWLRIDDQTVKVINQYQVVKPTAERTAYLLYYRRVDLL

Row | Compound | IC50 (USP10 [1]) [µM] | FLT3 protein levels (wt FLT3) | FLT3 degradation (FLT3-ITD) | protein levels of Beclin-1 (Beclin-1; 10 μM, MOLM14 cells) | FLT3 levels via immunoblotting [2] | FLT3 signal in mouse bone marrow lysates (immunoblot) ([3]; 15 mg/kg IP 1X daily, 21 days) | tolerability ([3]; 15mg/kg, 21 day treatment) | average weight loss ([3]; 15mg/kg, 21 days, same for vehicle-treated) [g] | leukemia burden compared to vehicle (in vivo bioluminescence) ([4]; 50 mg/kg IP twice daily or oral gavage once daily, 4–6 days of treatment) | lower percentage of FLT3 expression in bone marrow vs vehicle (flow cytometry) [4, 7] | reduction in luciferase-positive signal in bone marrow vs vehicle [4, 7] | difference in weight vs vehicle-treated mice ([4]; treated for up to 11 days) | EC50 for inhibition of proliferation [5] | protein levels of Beclin-1 and FLT3 (Beclin-1; 20 μM, Ba/F3-FLT3-ITD and MOLM14 cells) | inhibitor concentration blocking USP10 labeling by HA-Ub-VS (USP10 [6])
1 | CC(=O)c1cc([N+](=O)[O-])c(Sc2ccc(F)cc2F)s1 [P22077] | 6 | unchanged | strongly induced FLT3 degradation | strongly decreased | strong reduction in FLT3 | undetectable | generally well tolerated | 2 to 3 | statistically significant decrease | approximately 2 fold | approximately 2 fold | no significant difference | – | – | –
2 | HBX19818 | 14 | unchanged | strongly induced FLT3 degradation | – | strong reduction in FLT3 | – | – | – | – | – | – | – | single digit micromolar range | strongly decreased | low micromolar range
